Screening data from PubChem BioAssay.
PolyA inhibitor = blocks polyadenylation in yeast reporter cells; S. cerevisiae SKY197-pL101 polyadenylation reporter, beta-gal luminescence; efflux-impaired pdr1/pdr3 knockout yeast; score 100 = 6 SD above DMSO; activity score, % at 12 µM; AID 1875; hit rate 0.02% among 300,000;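 active = lowest replicate activity score at least 50, where 100 means six control SD above control mean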;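 also: yeast exposed to compound for 9 h at 30 °C; higher score means more reporter readthrough which indicates perturbed polyadenylation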
Efflux pump inh = inhibitors of Candida antifungal efflux pumps expressed in yeast; S. cerevisiae Candida pump triplex, Nile Red efflux; inhibition, % at 10 µM; hit rate 0.44% among 330,000;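 active = plate passing quality check with inhibition over a set limit, or well fluorescence over plate mean plus 4 SD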;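 also: Nile Red retained in pooled yeast measured as flow cytometry median fluorescence; 0% = buffer negative control and 100% = Enniatin B positive control; higher means more Nile Red kept so more efflux inhibition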
STK33 kinase inh = human STK33 kinase inhibition | inhibition, % at 10 µM | purified STK33, MBP phosphorylation, ADP-Glo luminescence | hit rate 0.073% among 320,000 | AID 2661;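 active = inhibition at or above 25%, using the most active replicate where run in duplicate; inactive = inhibition below 25%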
GSK3beta inhib = blocks human GSK3beta kinase activity. activity score (negative = inhibition), % at 10 µM. hit rate 0.038% among 300,000. GST-GSK3beta kinase, ADP-Glo luminescence, 60 min; active compounds read low. P49841;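 active = more than half of replicate wells score below -50%, meaning over 50% inhibition versus plate controls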;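 also: 0% = median DMSO wells and -100% = median GW8510 positive control wells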
Target sequence (P49841 whole entry, looked up): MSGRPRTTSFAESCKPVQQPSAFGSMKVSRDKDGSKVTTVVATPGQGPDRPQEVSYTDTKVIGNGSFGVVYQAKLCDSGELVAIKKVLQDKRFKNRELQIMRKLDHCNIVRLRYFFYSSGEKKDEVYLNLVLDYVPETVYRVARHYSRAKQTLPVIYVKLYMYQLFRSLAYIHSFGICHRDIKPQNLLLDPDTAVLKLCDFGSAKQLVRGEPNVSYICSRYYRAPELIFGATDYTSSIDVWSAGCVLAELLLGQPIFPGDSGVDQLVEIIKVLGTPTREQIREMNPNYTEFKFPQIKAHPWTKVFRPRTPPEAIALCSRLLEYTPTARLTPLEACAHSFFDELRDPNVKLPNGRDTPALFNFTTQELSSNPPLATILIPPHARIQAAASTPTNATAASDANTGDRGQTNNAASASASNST
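test system = GST-tagged human GSK3beta kinase, cell-free | reagent = 25 µM ATP with peptide substrate | dosing = one dose of 10 µM per compound | schedule = 60 min reaction, RT | detection = luminescent ADP-Glo measurement of ADP formed | control set = DMSO neutral wells and GW8510 at 20 µM as positive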
GSK3 alpha inh = human GSK-3 alpha kinase inhibition; ADP-Glo luminescence, 60 min; inhibition, % at 10 µM; hit rate 0.1% among 320,000;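 active = more than half of replicates show inhibition above 20%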;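 also: GST-tagged GSK-3 alpha with peptide substrate and 25 µM ATP; 0% = DMSO neutral wells and 100% = GW8510 positive control wells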
Cmpd fluor yeast = compound fluorescence in yeast efflux pump counter-screen; fluorescence ratio to DMSO, % at 10 µM; AID 588517; hit rate 4% among 1,700; S. cerevisiae AD/pABC3, flow cytometry; shares compounds with Efflux pump inh;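 active = fluorescence ratio to DMSO above its plate's cutoff, the plate mean ratio plus 5 SD, cut at about 210% in these data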;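 also: unstained yeast with no Nile Red so the signal is compound autofluorescence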
CaMdr1 efflux inh = Candida Mdr1 efflux pump inhibition. S. cerevisiae AD/CaMDR1, Nile Red efflux, flow cytometry. shares compounds with Efflux pump inh. AID 588518. hit rate 1% among 1,700. inhibition, % at 10 µM; in the data active = inhibition above about 26%;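 also: 0% = DMSO vehicle and 100% = reference inhibitor; higher means more Nile Red retained so more efflux inhibition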
CaCdr2 efflux inh = Candida Cdr2 efflux pump inhibition; shares compounds with Efflux pump inh; S. cerevisiae AD/CaCDR2, Nile Red retention, flow cytometry; Nile Red retention ratio vs DMSO, % at 10 µM; hit rate 4% among 1,700; in the data active = Nile Red retention ratio vs DMSO above about 190%;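 also: higher ratio means more blocking of Cdr2 efflux of the dye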
CaCdr1 efflux inh = blocks the Candida albicans Cdr1 efflux pump in yeast | hit rate 1% among 1,700 | S. cerevisiae AD/CaCDR1, Nile Red efflux, flow cytometry | AID 588522 | shares compounds with Efflux pump inh | inhibition, % at 10 µM;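 active = inhibition above the screen-wide mean plus twice its standard deviation, cut at about 32% in these data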
* hit, by the source's call; . = no result shown. Sampled rows, rich in hits. Any-hit rate of the full collection: about 0.6%.

SMILES	PolyA inhibitor	Efflux pump inh	STK33 kinase inh	GSK3beta inhib	GSK3 alpha inh	Cmpd fluor yeast	CaMdr1 efflux inh	CaCdr2 efflux inh	CaCdr1 efflux inh
O=C(CCNC(=O)Cn1ccc2ccccc2c1=O)NCc1ccc(F)cc1Cl	19	0	-2	3	.	.	.	.	.
O=C(c1ccc2c(c1)OCO2)N1CCC2(CC1)Oc1ccc(F)cc1C(=O)C21CC(c2ccccc2)=NO1 (stereo not drawn)	5	85*	-1	-1	0	92	81*	94	50*
Cc1ccc(C)n1-c1ccc(N2CCOCC2)nc1	-3	12*	0	-2	-2	99	0	88	0
N#CCCNc1ccc(OCCC#N)cc1	-6	0	-3	-3	-2	.	.	.	.
COCC(C)N1CC(O)=C(c2nc(-c3ccc(Cl)cc3)cs2)C1=N (stereo not drawn)	1	0	-3	1	0	.	.	.	.
O=S(=O)(Nc1ccc2c(c1)OCCO2)c1ccc(Br)s1	3	0	-3	0	-5	.	.	.	.
Cc1ccc(/C=C\c2nccc3c2[nH]c2ccccc23)cc1	-6	1.2*	0	2	-3	108	0	106	0
O=C(NC1CCCCCCC1)c1ccccc1O	-18	0	-1	-1	2	.	.	.	.
CNC(=O)COC(=O)c1ccccc1NC(=O)c1ccco1	-7	1.2*	5	-2	3	99	0	95	0
Cc1nc(C(=O)Nc2ccc(Cl)cc2Cl)nn1-c1cc(OC(C)C)c(Cl)cc1Cl	-1	1.3*	0	4	-2	113	0	105	0
COc1cc(/C=C/C(=O)c2ccc([N+](=O)[O-])o2)ccc1O	-22	0.8*	2	0	-1	188	0	161	0
COc1ccc(-c2nc(CN3CCC(c4ccccc4)CC3)c(C)o2)cc1OC	-17	0	-1	1	0	.	.	.	.
C[C@@H]1CN([C@H](C)CO)C(=O)c2cc(NC(=O)Nc3cccc4ccccc34)ccc2O[C@H]1CN(C)Cc1ccc(C(F)(F)F)cc1	.	0	.	.	.	.	.	.	.
S=C(Nc1ccccc1)N1CCCN1c1ccccc1	9	0	-2	3	0	.	.	.	.
COC(CNC(=O)C1CC(=O)N(CCc2ccc(C)cc2)C1)OC (stereo not drawn)	-17	0	-1	-3	1	.	.	.	.
N#C/C(=C\C=C\c1ccccc1)C(=O)Nc1ccccc1	2	0	-1	3	-1	.	.	.	.
COCCNC(=O)c1ccc(-n2c(SCc3ccncc3)nc3ccccc3c2=O)cc1	-23	0	-1	4	-1	.	.	.	.
O=C(NC1CCCCC1)C(c1ccc(Cl)cc1)N(C(=O)c1ccccn1)c1cccnc1 (stereo not drawn)	-22	0	0	0	1	.	.	.	.
Cc1cc(NC(=O)CCC(=O)N(Cc2cccs2)C(C(=O)NC2CCCC2)c2ccccc2)no1 (stereo not drawn)	-8	0	-3	2	-1	82	0	95	0
N#CC1=C2SCN(c3ccccc3)CN2C(=O)CC1c1ccccc1Cl (stereo not drawn)	6	0	0	0	0	.	.	.	.
Cc1noc(C)c1COc1ccccc1C(=O)N1CCN(c2cccc(C(F)(F)F)c2)CC1	.	1.1*	2	.	20	112	0	110	0
O=c1cc(-c2ccc(O)cc2)oc2ccccc12	2	0	4	6	2	.	.	.	.
CC(=O)Nc1nnc(-c2c(-c3ccccc3Cl)noc2C)o1	5	0	-1	-1	-4	.	.	.	.
O=C(Nc1ccccc1-c1nnc(SCc2ccccc2)o1)c1ccccc1	8	0	1	1	9	.	.	.	.
